Data published in ChEMBL document CHEMBL1121824, “1-Aryl-3-azabicyclo[3.1.0]hexanes, a new series of nonnarcotic analgesic agents” (1981).

Legend:
Format in all cases: functional
[1] = system: Rattus norvegicus; test: Analgesic activity was measured using inflamed rat paw pressure threshold method expressed as ED50 (sc)
In short: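 Paw-pressure threshold in rats, left hind paw injected with 0.1 mL 20% brewers' yeast; threshold recorded 2 h post-yeast. Compound given subcutaneously in normal saline at times set by duration of action. Positive = ≥100% threshold rise; ED50 with 95% confidence limits via Finney linear arc sine transformation.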

[2] = system: Rattus norvegicus; test: Analgesic activity was assessed for inflamed rat-paw reversal of abnormal (three legged) gait expressed as ED50 (sc)
In short: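 Yeast (brewers') injected into plantar surface of left hind paw; gait scored 0–2 at 3 h. Rats scoring 2 received compound subcutaneously in normal saline; postdrug scores taken at set intervals. ≥50% gait reduction counted positive; ED50 = dose lowering score 2 to 1 in 50% of rats.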

[3] = system: Rattus norvegicus; test: Analgesic activity for inflamed rat-paw reversal of abnormal (three legged) gait expressed as ED50 (po).
In short: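 Rats given brewers' yeast in plantar surface of left hind paw; 3 h later gait scored 0 (normal) to 2 (maximal abnormal). Rats scoring 2 dosed orally in 2% starch suspension with 5% PEG 400 and Tween 80; gait rescored at set intervals. ED50 = dose reducing score from 2 to 1 in 50% of rats.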

[4] = system: Rattus norvegicus; test: Analgesic activity was measured using inflamed rat paw pressure threshold method expressed as ED50 (po)
In short: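 Modified Randall–Selitto: left hind paw sensitised with 0.1 mL 20% aqueous brewers' yeast, pressure-pain threshold read 2 h after yeast. Oral dosing in 2% starch/5% PEG 400/Tween 80, timed to peak effect. ≥100% threshold elevation positive; ED50 (dose giving this in 50% of rats) with 95% limits by Finney arc sine method.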

[5] = system: Mus musculus; test: Analgesic activity was measured using mouse anti-writhing method expressed as ED50 (po)
In short: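 Mice in pairs; writhing induced by intraperitoneal phenyl-p-quinone 1 mg/kg. Compound given orally in 2% starch suspension with 5% PEG 400 and a drop of Tween 80.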

[6] = Rattus norvegicus, po, read-out: ED50
[7] = Mus musculus, po, read-out: ED50

SMILES	ED50 [3, 6]	ED50 [4, 6]	ED50 [5, 7]	further results
Cl.Oc1cccc(C23CNCC2C3)c1 (stereo not given)				ED50 [1]: > 25 mg/kg; ED50 [2]: 16 mg/kg
Cl.FC(F)(F)c1ccc(C23CNCC2C3)cc1 (stereo not given)	38 mg/kg	40 mg/kg	> 100 mg/kg	
CC(C)c1ccc(C23CNCC2C3)cc1.Cl (stereo not given)			30 mg/kg	ED50 [1]: > 25 mg/kg; ED50 [2]: 9 mg/kg
COc1cccc(C23CC2CN(C)C3)c1.Cl (stereo not given)	> 100 mg/kg			
Cl.Clc1cccc(C23CNCC2C3)c1 (stereo not given)	> 50 mg/kg	50 mg/kg	34 mg/kg	
CN1CC2CC2(c2ccc(Cl)cc2)C1.Cl (stereo not given)	> 50 mg/kg	60 mg/kg	< 100 mg/kg	
COc1ccc(C23CNCC2C3)cc1.Cl (stereo not given)	24 mg/kg	49 mg/kg	4 mg/kg	
COc1ccc(C23CNCC2C3)cc1Br.Cl (stereo not given)	> 25 mg/kg			
Cl.Fc1ccc(C23CNCC2C3)cc1 (stereo not given)	> 50 mg/kg	14 mg/kg	34 mg/kg	
Cl.FC(F)(F)c1cc(C23CNCC2C3)ccc1Cl (stereo not given)	177 mg/kg			
COc1cccc(C23CNCC2C3)c1.Cl (stereo not given)	177 mg/kg			
Cl.Fc1cccc(C23CNCC2C3)c1 (stereo not given)	> 50 mg/kg	67 mg/kg	21 mg/kg	
Cl.Oc1ccc(C23CNCC2C3)cc1 (stereo not given)	> 200 mg/kg			
Cl.Clc1ccc(C23CNCC2C3)cc1Cl (stereo not given)	141 mg/kg			
CCCCCCc1ccc(C23CNCC2C3)cc1.Cl (stereo not given)	> 50 mg/kg			
Cc1ccccc1C12CNCC1C2.Cl (stereo not given)	> 50 mg/kg		> 50 mg/kg	
CCOc1ccc(C23CNCC2C3)cc1.Cl (stereo not given)	29 mg/kg			
CC(C)(C)c1ccc(C23CNCC2C3)cc1.Cl (stereo not given)	> 200 mg/kg			
Cc1cccc(C23CNCC2C3)c1.Cl (stereo not given)	> 50 mg/kg	25 mg/kg	18 mg/kg	
Cc1ccc(C23CC2CN(CC2CC2)C3)cc1.Cl (stereo not given)	> 50 mg/kg			

SMILES	ED50 [3, 6]	ED50 [4, 6]	ED50 [5, 7]	further results
C=CCN1CC2CC2(c2ccc(C)cc2)C1.Cl (stereo not given)	> 50 mg/kg			
Cc1ccc(C23CC2CN(C)C3)cc1.Cl (stereo not given)	20 mg/kg	24 mg/kg	16 mg/kg	
Brc1ccc(C23CNCC2C3)cc1.Cl (stereo not given)	141 mg/kg			
CN1CC2CC2(c2cccc(O)c2)C1.Cl (stereo not given)	> 50 mg/kg		> 50 mg/kg	ED50 [1]: 25 mg/kg
Cl.Clc1ccccc1C12CNCC1C2 (stereo not given)	> 100 mg/kg			
CCc1ccc(C23CNCC2C3)cc1.Cl (stereo not given)	13 mg/kg	25 mg/kg	24 mg/kg	
CCCCCCN1CC2CC2(c2ccc(C)cc2)C1.Cl (stereo not given)	> 50 mg/kg			
Cl.FC(F)(F)c1cccc(C23CNCC2C3)c1 (stereo not given)	28 mg/kg	50 mg/kg	29 mg/kg	
Cl.c1ccc(C23CNCC2C3)cc1 (single isomer, unassigned; (+))				ED50 [3]: 125 mg/kg; ED50 [4]: 79 mg/kg
Cl.c1ccc(C23CNCC2C3)cc1 (single isomer, unassigned; (-))				ED50 [3]: >200 mg/kg; ED50 [4]: 43 mg/kg; ED50 [5]: <50 mg/kg
Cc1ccc(C23CNCC2C3)cc1.Cl (single isomer, unassigned; (-)) [BICIFADINE HYDROCHLORIDE]				ED50 [3]: >200 mg/kg; ED50 [4]: >25 mg/kg
Cl.Clc1ccc(C23CNCC2C3)cc1 (stereo in doubt; 2a)				ED50 [3]: 31 mg/kg; ED50 [4]: 21 mg/kg; ED50 [5]: 21 mg/kg
Cc1ccc(C23CNCC2C3)cc1.Cl (stereo in doubt; 2b) [BICIFADINE HYDROCHLORIDE]			13 mg/kg	ED50 [3]: 18 mg/kg; ED50 [4]: 11 mg/kg; ED50 [2]: 4 mg/kg
Cl.c1ccc(C23CNCC2C3)cc1 (stereo in doubt; 2c)		71 mg/kg	< 100 mg/kg	ED50 [3]: 70 mg/kg
Cc1ccc(C23CNCC2C3)cc1.Cl (stereo in doubt; 2v) [BICIFADINE HYDROCHLORIDE]				ED50 [3]: 17 mg/kg; ED50 [4]: <25 mg/kg
Cl.Clc1ccc(C23CNCC2C3)cc1 (stereo in doubt; 2x)				ED50 [3]: 25 mg/kg; ED50 [4]: 13 mg/kg; ED50 [5]: 19 mg/kg
Cl.Clc1ccc(C23CNCC2C3)cc1 (stereo in doubt; 2y (-))				ED50 [3]: 150 mg/kg; ED50 [4]: >50 mg/kg; ED50 [5]: <100 mg/kg
CC(=O)Oc1ccccc1C(=O)O [ASPIRIN]	74 mg/kg	150 mg/kg	29 mg/kg	
COc1ccc2c3c1O[C@H]1[C@@H](O)C=C[C@H]4[C@@H](C2)N(C)CC[C@@]341.COc1ccc2c3c1O[C@H]1[C@@H](O)C=C[C@H]4[C@@H](C2)N(C)CC[C@@]341.O.O=P(O)(O)O.O=P(O)(O)O [CODEINE PHOSPHATE]	51 mg/kg	43 mg/kg	9 mg/kg	
